Data from publication PMC2793091 (Biochemistry, 2009).
Like-named read-outs stand apart in the source and are kept apart here.

Tests used:
[1] = pH 10
VAChT = details: cited from earlier work
[2] = Solubility in binding buffers at different pH
[3] = system: postnuclear supernatant from cells not transfected with VAChT; format: binding, rat; details: five nM [3H]vesamicol
In short: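 Postnuclear supernatant (1500g, 10 min) from untransfected PC12^A123.7 cells, in sucrose/HEPES/DTT buffer pH 7.4. 20 μg protein mixed with iso-osmolal MES/HEPES/AMPSO pH buffer. Started with [³H]vesamicol in potassium tartrate/HEPES/DTT buffer; 10 min, 23°. pH measured just before filtration. Two portions filtered, washed with ice-cold buffer containing 5 μM (±)-vesamicol, scintillation-counted, averaged. Nonspecific binding measured with 5 μM (±)-vesamicol.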

[4] = titration of (±)-vesamicol absorbance at 263 nm; cited from earlier work
sigma 1 receptors = details: cited from earlier work
sigma 2 receptors = details: cited from earlier work

For `Nc1cccc2c1CC(N1CCC(c3ccccc3)CC1)C(O)C2` (racemic) [(±)-ABV, (±)-aminobenzovesamicol], the solubility [1] is given as “soluble” and the “potency relative to (±)-vesamicol” value (VAChT) is given as “about 1000 fold”.

With “(±)-trans-2-(4-phenylpiperidino)cyclohexanol [(±)-vesamicol]” the solubility ([2]; 200 μM, pH 10 (data not shown)) was “not soluble” and the solubility ([2]; 1 mM, acidic and neutral pH) was “soluble”.

In the case of “(−)-[^3H]trans-2-(4-phenylpiperidino)cyclohexanol [[^3H]vesamicol]”, the “"specific-nonspecific" binding” value ([3]; high pH) is given as ~ 0.4 pmol/mg, the “"specific-nonspecific" binding” value ([3]; low pH) is given as “essentially no” and the “pKaves (protonated vesamicol)” value [4] is given as 9.0 ± 0.1.

In the case of “(−)-trans-2-(4-phenylpiperidino)cyclohexanol [(−)-vesamicol]”, the “pKaves (protonated vesamicol)” value [4] is given as 9.0 ± 0.1, the “affinity relative to VAChT” value (sigma 1 receptors) is given as “only somewhat less than for VAChT” and the “affinity relative to VAChT” value (sigma 2 receptors) is given as “only somewhat less than for VAChT”.
